The results in this text go back to the RNAGym collection of RNA variant scans (doi:10.1126/science.aae0568).

This sample holds only a part of the variants without activity. Some results are limits rather than exact numbers.

First the molecules themselves.
B1: tRNA (parent)
chain: GUUCCGUUGGCGUAAUGGUAACGCGUCUCCCUCCUAAGGAGAAGACUGCGGGUUCGAGUCCCGUACGGAACG

The variants in this data set derive from B1. The data set is described as follows: yeast fitness relative to wild type (ratio to wild type); higher = fitter; tRNA-Arg(CCU), competitive growth, 37 C, YPD. In short, it runs like this:
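Amplicons of the tRNA-Arg(CCU) gene were sequenced, 100-nucleotide paired-end, from the start population and from each end population of a pooled yeast competition. The competition, in six parallel replicates, lasted 24 hours in YPD at 37°C. Fitness relative to wild type was calculated from changes in genotype frequencies. Genotypes had to have ≥ 100 starting reads, and estimates < 0.5 were set to 0.5.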
Take GUUCCGUUGGCGUAAUGGUAACCCGUCUCCCUUCUAAGGAGAAGACUGCGGGUUCGAGUCCCGUACGGAACG: the yeast fitness was determined as 0.544. GUUCCGUUGGCGUAAUGGCAACGCGUCUCCCUCCUAAGGAGAAGACUGCGGGUUCGAGUCCCGUAUGGAACG: the yeast fitness was 0.855. Next, GUUCCGUUGGCGUAAUGGUAACGAGUCUCCCUCCUAAGGAGGAGACUGCGGGUUCGAGUCCCAAACGGAACG: ≤ 0.5. The result for GUUCCGUUGGCGUAAUGGUAACGCGUCUCCCUCCUUAGGAGAAGCCUGCGGGUUCGAGUCCCCUACGGAACG reads 0.614.

Take GUUACGUUGGCGUAAUGGUAACGCGUCUCCCUCAUAAGGAGAAGACUGCGGGUUCGAGUCCGGUACGGAACG: the yeast fitness is ≤ 0.5. As for GUUCCGUUGGCCUAAUGGUAACGCGUCUCCCUCCUAAGGAGAAGAUUGGGGGUUCGAGUCCCGUACGGAUCG, the yeast fitness was 0.526.

For the variant GUGCCGUAGGCGUAAUGGUAACGAGUCUCCCUCCUAAGGAGAAGACUGCGGGUUCCAGUCCCGUACGGAACG, the yeast fitness is ≤ 0.5. GUUACGUUGGCGUUAUGGUCACGCGUCGCCCUCCUAAGGAGGAGACUGCGGGUUCGAGUCCCGUACGGAACG: the yeast fitness was ≤ 0.5. Next, GUUCCGUUGGCGUAAUGGUAACGCGUCUCCCUCCGAAAGAGAAGACUGCGGCUUCGAGUCCCGUACGGAACG: 0.678; GUUCCGUUGGCGUAAUGGUAACGCGUCUCCCUCCUCAGGAGAAGACUGCGGCUUCGAGUCCCGUAUGGAACG: 0.54. As to GUUAUGUUGGCGUAAUGGUAACGCGUCUCCCUCUUAAGGAGAAGACUGCGGGUUCGAGUCCCGGACGGUACG, the yeast fitness was ≤ 0.5. With GUUCCGUUGGCGUAAUGGUAACGCGUUUCCCUCCUAAGGAGAAGACUGCGGGUUCGAGUCCCGUGCGGAACG, the yeast fitness came out at 0.975.

Regarding GUUCCGUUGGCGUAAUGGUAACGCGUUUCCCUCCUAAGGAGAAGACUCCGGGUUCGCGUCCCGUACGGAACG, the yeast fitness was ≤ 0.5. As for GAUCGGUUGGCGUAGUGGUAACGCGUCUCCCUCCUAAGGAGAAGACUGCGGGUUCGAGUCCCGUACGGAACG, the yeast fitness came out at 0.575. As for GUUCCGAUGGUGUAAUGGUAACGCGUCUCCCUCCUAAGGAGAAGACUGCGGGUUCGAGUCCCGUUCGGAACG, the yeast fitness stood at 0.682. As to GUUCCGCUGGCGUAAUGGUAACGCGUCUCCCUCCUAAGGAGAAGACUGCGGGUUCGAGUCCCGUACUGAUCG, the yeast fitness came to 0.544.

Turning to GUUCCGUUGGCGCAAUGGUACCGCGUCUCCUUCCUAAGGAGAAGACUGCGGGUUCGAGUCCCGUACGGAACG, the yeast fitness was ≤ 0.5. In the case of GUUGCGUUGGCGUCAUGGUAACGCCUCUCCCCCCUAAGGAGAAGUCUGCGGGUUCGUGUCCCGUACGGAACG, the yeast fitness is ≤ 0.5. GUUCCGUUGGCGUAAUGGAAACGCGUUUCCCUCCUAAGGAGAAGACUGCGGGUUCGAGUCCCGUUCGGAACG: the yeast fitness was 0.717.

For the variant GUUCCGUUCGCGUAAUGGUAACGCGUCUCCCUCCUAAGGGGGAGACUGCGGGUUCGUGUCCGGUAUGGAACG, the yeast fitness came to 0.565. Take GUUCCGUUGGCGUAAUGGUAACGCGUCUCCCUCCUAAGGAGAAGACUCCGGGUUCGAGUCCCAUGCGGAACG: the yeast fitness is 0.71. The result for GUUCCGUUGGCGUAAUGGUAACGCGUCUCCCUCGUAAGGAGAAGACUGCCGGUUCGAGUCCAGUACGGAACG reads ≤ 0.5; that for GUUCCGUUGGCGUAAUGGUAACUCGUCUCCCUCCUAAGGAGAUGACUGCGGGUUGGAGUCCCGUACGGAACG, ≤ 0.5. Consider GUUCCGUUGGGGUAAUGGUAACGCGUCUCCUUUCUAAGGAGAAGACUGCGGGUUCGAGUCCCGUACGGAACG, for which the yeast fitness came out at 0.509. Take GUUCCGUUGGCGUAAUGGUAACGCGUCUCGCUCCUAAGGAGACGACUGCGGGUUCGAGUCCCGUACGGAACG: the yeast fitness was found to be 0.549. Turning to GUUCCGUUGACGUAAAGGUAACGCGUCUCCCUCCGAAGGAGAAGACUGCGGGUUCGAGUCCCGUACGGAACG, the yeast fitness was ≤ 0.5. For GUUCCGUUGGAGUAUUGGUAUCGCGUCUCCCUCCUCUGGAGAAGACUGCGGGUUCGAGUCCCGUACGGAACG, the yeast fitness is 0.56. Regarding GUUCCGUUGGCGUAAUGGUAAAGCGACUCCCUCCUAAGGAGAAGACUGCGGGUUCGAGUCCCGUAUGGAACG, the yeast fitness was found to be 0.582. With GUUGCGUUGGCGUAGUAGUAACGCGUCUCCCUCAUAAGGAGAAGACUGCGGGUUCGAGUCCCGUACGGAACG, the yeast fitness is ≤ 0.5. The result for GUGCCGUUGGCGUAAUGGUAACGCGUCACCCUUCUGAGGAGAAGACUGCGGGUUCGAGUCCCGUAAGGAACG reads ≤ 0.5; that for GUUCCAUUGGCGUAAUGGUAAUGCGUCUCCGUCCUAAGGAGAAGACUGCGGGUUCGAGUCCCGUACGGAACG, ≤ 0.5; that for GUUCCGUUGGCGUAAUGGUAACGCGUCUCCCUCCUAAGAAGAAGACUGCGAGAUCGAGUCCCCUACGGAACG, ≤ 0.5. Turning to GUUUCGUUGGCGUAUUGGUAACGCGUCCCCCUCCUAAGGAGAAGACUGCGGGUUCGGGUCGCGUACGGAACG, the yeast fitness was ≤ 0.5. The result for GUUCCAUUGGCGUACUGGUAACGCGUAUCCCUCCUAAGGAGAGGACUGCGGGUUCGAGUCCCGUACGGAACG reads 0.592; that for GUUCCGUUGGCGUAAUGGUAACGGGUCUCCCUCCUAGGGAGAAGACUGCGGGUUCGAGACCAGUACAGAACG, ≤ 0.5.

In the case of GUUCUGUUGGCAUAAUGGUAACGCGUCUUCCUCCUAAGGAGAAGACUGCGGGUUCGAGUCCCGUACGGAACG, the yeast fitness came to 0.565. With GUUCCGUUGGCCUAAUGGUAACGCCUCUCCCUCCUAAGGAGAAGACUGCGGGUUCGAGUCCCGUAGGGAACG, the yeast fitness is ≤ 0.5. Next, GUUCCGUUGGCGUAAUGGUAACGCGUCUCCCUCCUAAGGAGAAGACUGCGGGUUCGAAUCCCGUACGCAACG: 1.01.
